SENP1 FRET inh – blocks the human SENP1 SUMO protease catalytic domain. inhibition, % at 10 µM. AID 624204. 360,000 compounds, 0.21% hits. recombinant SENP1 catalytic domain, CyPet-SUMO1-YPet FRET cleavage. Q9P0U3;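 active means inhibition at least 30% at 10 µM, raw YFP signal under a set limit, fluorescence ratio 0.5 to 1.5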;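 further: 0% = enzyme with DMSO and 100% = no enzyme wells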
Target sequence (Q9P0U3 419-644 limits assumed): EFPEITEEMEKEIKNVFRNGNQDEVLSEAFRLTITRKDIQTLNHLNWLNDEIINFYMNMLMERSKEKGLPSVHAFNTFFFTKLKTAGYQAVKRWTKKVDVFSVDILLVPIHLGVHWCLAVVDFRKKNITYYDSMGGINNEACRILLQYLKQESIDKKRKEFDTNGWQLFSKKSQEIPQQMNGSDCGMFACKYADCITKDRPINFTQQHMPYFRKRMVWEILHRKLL
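Assay system: hSENP1 catalytic domain, recombinant. Amount: SENP1 enzyme, 20 pM final. Schedule: 50 min reaction, RT, dark. Technique: FRET, CFP and YFP emission. Control set: no-enzyme wells low, DMSO-plus-enzyme wells high control.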
MPTP inh – inhibitors of mitochondrial permeability transition pore; isolated mouse mitochondria, Ca2+ swelling absorbance, 30 min; 360,000 compounds, 1.4% hits; inhibition, % at 10 µM; AID 602449;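 active means inhibition of 50% or more, scaled per plate between neutral and stimulator controls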;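 further: 0% = DMSO wells given calcium and 100% = 1 mM EGTA wells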
NR3A LBD binder – modulators (binders) of human NR3A ligand-binding domain; 340,000 compounds, 2.5% hits; NR3A LBD differential scanning fluorimetry, Tm shift; 0% = protein alone, 100% = glycine-bound protein; Tm shift relative to glycine control, % at 25 µM; AID 1259313;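 active means melting temperature shift of at least 10% of the positive control shift, at one fixed dose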
EBI2 antag – EBI2 (human) antagonism; 360,000 compounds, 0.81% hits; AID 651636; EBI2 beta-arrestin recruitment, luminescence, 7a,25-OHC stimulated; inhibition, % at 5 µM; in the data active means inhibition above about 38%;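 further: enzyme fragment complementation signal reports receptor beta-arrestin coupling in cells; 0% = agonist plus DMSO wells and 100% = wells without agonist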
EBI2 antag conf – EBI2 (human) antagonism, single concentration confirmation. shares compounds with EBI2 antag. AID 651997. EBI2 beta-arrestin luminescence, 7a,25-OHC antagonism. inhibition, % at 5 µM. 2,400 compounds, 29% hits;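 active means inhibition of at least 50%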
EBI2 agonist – EBI2 agonism counter-screen | shares compounds with EBI2 antag | EBI2-expressing cells, agonist mode, luminescence, 60 min; 0% vehicle, 100% 7α,25-dihydroxycholesterol control | activation, % at 5 µM | 2,400 tested, under 10 active | AID 652000;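 active means activation of at least 50%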
bGal counter – beta-galactosidase inhibition counter-screen | shares compounds with EBI2 antag | purified beta-galactosidase, luminescent Galacton Star, 15 min | inhibition, % at 5 µM | 2,400 compounds, 1% hits | AID 652176;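 active means replicate-average signal at least 3 plate SD below neutral wells, shown as high inhibition, flagging enzyme-inhibiting false positives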;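 further: 0% = DMSO wells with enzyme and 100% = wells lacking enzyme; higher means stronger loss of beta-gal luminescence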
* hit, by the source's call. In the library only some 4.4% were active in any assay of this set; here they are far more common.

COc1cccc(OC)c1C(=O)N1CCN(C(=O)c2ccc(-c3ccccc3)cc2)CC1 was read as SENP1 FRET inh -1, MPTP inh 0, NR3A LBD binder -5, EBI2 antag 78*, EBI2 antag conf 23, EBI2 agonist 0 and bGal counter -14.
Screening Cn1cc(S(=O)(=O)N2CCc3ccccc32)cc1C(=O)Nc1ccc(Cl)cc1 returned SENP1 FRET inh -2, MPTP inh 1, NR3A LBD binder -22, EBI2 antag 46*, EBI2 antag conf 14, EBI2 agonist -1 and bGal counter -11.
For COc1ccc(CCN2C(=O)CCC3=C2CCCC3=O)cc1OC the results were SENP1 FRET inh -21, MPTP inh 0 and EBI2 antag -7.
`CCCn1c(=O)[nH]c(=O)c2c1nc(-c1ccc(OC)c(Br)c1)n2CCOC` gave SENP1 FRET inh -1, MPTP inh 2, NR3A LBD binder 0 and EBI2 antag 2.
`COCCNc1nc(-c2ccc(OC)cc2C)c2sc(-c3ccccc3)cc2n1` gave SENP1 FRET inh -32, MPTP inh -2, EBI2 antag 42*, EBI2 antag conf 19, EBI2 agonist -1 and bGal counter -13.
`CNc1ccc(C(=O)N2CCN(S(=O)(=O)c3ccc4c(c3)OCCCO4)CC2)cc1[N+](=O)[O-]` gave SENP1 FRET inh 4, MPTP inh -2, NR3A LBD binder 1, EBI2 antag 47*, EBI2 antag conf 29, EBI2 agonist 1 and bGal counter 8.
Screening CCOC(=O)Cn1c(-c2nonc2NC(=O)c2ccccc2F)nc2ccccc21 returned SENP1 FRET inh -32, MPTP inh -1, NR3A LBD binder -7, EBI2 antag 55*, EBI2 antag conf 45, EBI2 agonist -1 and bGal counter 8.
Screening CC(C1CC2CCC1C2)n1c(-c2cccs2)n[nH]c1=S (centres undefined) returned SENP1 FRET inh 1, MPTP inh 6, NR3A LBD binder 2 and EBI2 antag 6.
Screening Cc1ccc(Oc2ccc(C=O)cn2)cc1 returned SENP1 FRET inh 0, MPTP inh 2, NR3A LBD binder -2 and EBI2 antag 16.
Screening COC(=O)C(Cc1c[nH]c2ccccc12)N1CCS(=O)(=O)CC1 (centres undefined) returned SENP1 FRET inh 1, MPTP inh 0, NR3A LBD binder 0 and EBI2 antag -2.
CCN1CCN(c2ccc(S(=O)(=O)N3CCCCC3)cc2NC(=O)CC(C)c2ccccc2)CC1 (centres undefined) was read as SENP1 FRET inh 0, MPTP inh 2, NR3A LBD binder 2 and EBI2 antag -17.
For Cc1cccc(C)c1NC(=O)C(=O)NCCOc1ccc(Cl)cc1 the results were SENP1 FRET inh 1, MPTP inh 0, NR3A LBD binder 2, EBI2 antag 51*, EBI2 antag conf 25, EBI2 agonist 1 and bGal counter 4.
For COc1ccc([C@H]2CC(=O)C=C(c3cccc(OC)c3)C2)cc1 the results were SENP1 FRET inh 0, MPTP inh -1, NR3A LBD binder 0 and EBI2 antag 34.
`O=C(NCCC(=O)N1CCN(S(=O)(=O)c2ccccc2F)CC1)Nc1ccccc1` gave SENP1 FRET inh 0, MPTP inh 0, NR3A LBD binder -2 and EBI2 antag 33.
Screening COc1ccc(CCN2C(=O)C(Oc3ccccc3)C2c2ccc3c(c2)OCO3)cc1 (centres undefined) returned SENP1 FRET inh 1, MPTP inh 2, NR3A LBD binder 12*, EBI2 antag 42*, EBI2 antag conf 37, EBI2 agonist 2 and bGal counter -3.
`Cc1ccc(OCC(=O)N2CCN(C(=O)CCC3CCCC3)CC2)cc1` gave SENP1 FRET inh 2, MPTP inh -2, NR3A LBD binder 7, EBI2 antag 81*, EBI2 antag conf 61*, EBI2 agonist -1 and bGal counter -7.
Screening CC1CCN(c2cc(N3CCC(C)CC3)c([N+](=O)[O-])cc2/C=C(\C#N)c2nn(-c3ccccc3)c(N)c2C#N)CC1 returned SENP1 FRET inh 9, MPTP inh 4, NR3A LBD binder 6 and EBI2 antag 10.

Compound activity: PubChem BioAssay, Sanford-Burnham Center for Chemical Genomics
